Bioassay records (PubChem)
IDH1 mut inh = IDH1 R132H (human) inhibition. O75874. IDH1 R132H reductase, diaphorase/resazurin fluorescence, 60 min. inhibition, % at 10 µM. actives 0.18% (n = 70,000). AID 624101; in the data active = inhibition above about 34%; inconclusive = no clear call, values can overlap the other calls; inactive = below about 11%;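 also: 0% = DMSO and 100% = no enzyme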
GASC1 inh = inhibitors of human demethylase GASC-1 KDM4C | Q9H3R0 | GST-KDM4C 2-372, H3K9me3 peptide, LANCE TR-FRET | inhibition, % at 12.5 µM | actives 0.15% (n = 96,000) | AID 720574;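 active = mean replicate inhibition above about 25%, with at least 55% of replicates also reaching it, limit read from the data, passing the limit was not always enough; inconclusive = only one of those two conditions met; inactive = neither condition met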
Target sequence (Q9H3R0 2-372 limits assumed): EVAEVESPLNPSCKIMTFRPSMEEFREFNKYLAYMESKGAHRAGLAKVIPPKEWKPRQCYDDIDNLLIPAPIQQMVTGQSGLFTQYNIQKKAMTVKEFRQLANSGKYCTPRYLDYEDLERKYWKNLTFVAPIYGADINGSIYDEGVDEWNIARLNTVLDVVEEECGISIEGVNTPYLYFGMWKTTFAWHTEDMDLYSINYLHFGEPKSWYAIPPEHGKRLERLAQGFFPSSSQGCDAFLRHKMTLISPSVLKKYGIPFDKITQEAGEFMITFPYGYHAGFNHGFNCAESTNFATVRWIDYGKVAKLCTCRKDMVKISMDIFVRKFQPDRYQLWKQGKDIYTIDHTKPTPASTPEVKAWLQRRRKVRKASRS
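reagent = H3K9me3 peptide substrate, Fe(II), 2-oxoglutarate | system = GST-tagged GASC-1 (JMJD2C) catalytic fragment, aa 2-372 | amount = enzyme final amount 10 nM | read-out = Fall in 671/618 emission ratio as inhibition | medium = HEPES buffer, pH 7.5, plus ascorbate | schedule = 30 min reaction, 60 min detection, RT | measured by = LANCE TR-FRET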
Pf Dd2 inh = blocks growth of Plasmodium falciparum Dd2 parasites | P. falciparum Dd2 growth, SYBR Green, 72 h; active compounds read low | activity change, % at 10 µM | actives 2.3% (n = 94,000) | AID 1159554; in the data active = activity change below about -80%; inconclusive = no clear call, values can overlap the other calls
T cruzi growth-1 = inhibitors of T. cruzi proliferation; T. cruzi beta-gal in NIH3T3, GalScreen luminescence, 90 h; inhibition, % at 8.34 µM; AID 624255; actives 5.9% (n = 77,000);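 active = mean inhibition above about 93%, with at least 55% of replicates each passing it, limit read from the data, passing the limit was not always enough; inconclusive = only one of those two conditions holds; inactive = neither condition holds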
T cruzi growth-2 = Trypanosoma cruzi proliferation inhibition. shares compounds with T cruzi growth-1. T. cruzi beta-gal in NIH3T3, GalScreen luminescence, 90 h. inhibition, % at 8.35 µM. actives 72% (n = 5,600). AID 651739;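 active = mean replicate inhibition above about 95% and at least 55% of replicates individually reaching it, limit read from the data; inconclusive = only one of the two criteria is met; inactive = neither criterion is met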
T cruzi growth-3 = blocks T. cruzi growth in NIH3T3 host cells. T. cruzi beta-gal in NIH3T3, GalScreen luminescence, 90 h. shares compounds with T cruzi growth-1. AID 651740. inhibition, % at 2.09 µM. actives 21% (n = 5,600);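 active = mean inhibition above about 95%, with at least 55% of replicates also reaching it, limit read from the data; inconclusive = meets just one of the two conditions; inactive = meets neither condition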;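 also: plate controls were neutral control median for no effect and positive control median for full effect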
3T3 cytotox = kills mouse NIH/3T3 fibroblasts. cytotoxicity (signal decrease), % at 8.35 µM. AID 651742. shares compounds with T cruzi growth-1. actives 14% (n = 5,600). NIH/3T3 viability, CellTiter-Glo ATP luminescence, 90 h;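 active = mean signal decrease across replicates above about 35% based on untreated-well scatter, with enough replicates individually passing, limit read from the data; inconclusive = no rule stated though some were filed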;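 also: 0% = median of neutral control wells and 100% = median of positive control wells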
NIH3T3 tox 2 = NIH/3T3 (mouse) viability loss; shares compounds with T cruzi growth-1; NIH/3T3 viability, CellTiter-Glo ATP luminescence, 90 h; inhibition, % at 24.9 µM; actives 56% (n = 5,600); AID 651744;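 active = mean loss of cell viability signal at or above a set limit, and enough replicates individually reaching it; inconclusive = meets only the mean limit or only the replicate share; inactive = meets neither condition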;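 also: 0% = median of neutral control wells and 100% = median of positive control wells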
The depositor's hits bear a star; ? = inconclusive; · = not tested or not shown. Hits are enriched below; roughly 5.8% of the tested compounds scored in any of these assays.

SMILES	IDH1 mut inh	GASC1 inh	Pf Dd2 inh	T cruzi growth-1	T cruzi growth-2	T cruzi growth-3	3T3 cytotox	NIH3T3 tox 2
C[C@@H]1CN([C@H](C)CO)S(=O)(=O)c2ccc(C3=CCCC3)cc2O[C@H]1CN(C)S(=O)(=O)c1ccc(F)cc1	·	0	-41	116*	107*	83	17	25*
C[C@@H]1CCCCO[C@H](CN(C)C(=O)c2ccccc2)[C@H](C)CN([C@H](C)CO)C(=O)c2cc(NS(=O)(=O)c3ccc(Cl)cc3)ccc2O1	0	0	-21	57	·	·	·	·
C[C@@H]1CCCCO[C@H](CN(C)S(=O)(=O)c2ccc(Cl)cc2)[C@H](C)CN([C@H](C)CO)C(=O)c2cc(NS(=O)(=O)c3ccc(Cl)cc3)ccc2O1	2	1	-66	108*	101*	116*	10	-15
C[C@H](CO)N1C[C@H](C)[C@H](CN(C)C(=O)Nc2ccccc2)Oc2ncc(-c3cccc(C(F)(F)F)c3)cc2C1=O	·	-1	-26	91	·	·	·	·
OC[C@@H]1Nc2ccc(-c3ccccc3)cc2[C@@H]2[C@H]1CCN2Cc1ccc(F)cc1	·	1	-71	75	·	·	·	·
Cc1ccccc1-c1ccc([C@@H]2[C@@H](CO)N3CCCCN(S(=O)(=O)c4ccc(F)cc4)C[C@@H]23)cc1	·	-1	7	108*	109*	82	30	81*
C[C@@H]1CCCCO[C@@H](CN(C)Cc2ccccc2)[C@H](C)CN([C@@H](C)CO)C(=O)c2cc(NC(=O)Nc3ccc(F)cc3)ccc2O1	-1	1	?	?	103*	44	10	105*
C[C@@H]1CN([C@@H](C)CO)C(=O)c2cc(NS(=O)(=O)c3ccc(Cl)cc3)ccc2O[C@H]1CN(C)Cc1ccc(C(F)(F)F)cc1	1	3	2	85	·	·	·	·
C[C@H]1CN([C@@H](C)CO)C(=O)c2ccccc2-c2ccccc2CO[C@@H]1CN(C)C(=O)Nc1ccnc(N2CCOCC2)c1	-1	2	-3	108*	101*	?	7	14
O=C(C[C@@H]1C[C@H]2c3cc(NC(=O)c4ccc5c(c4)OCO5)ccc3O[C@H]2[C@@H](CO)O1)NCc1ccccn1	0	-1	18	15	·	·	·	·
C[C@H](CO)N1C[C@H](C)[C@@H](CN(C)Cc2ccc(C(=O)O)cc2)Oc2c(NC(=O)c3ccc(-c4nccs4)cc3)cccc2C1=O	0	7	20	-16	·	·	·	·
C[C@@H]1CN([C@H](C)CO)C(=O)c2cccc(NC(=O)c3ccncc3)c2O[C@@H]1CN(C)Cc1ccc(C(=O)Nc2ccccc2N)cc1	0	0	-47	90*	103*	77	4	33*
Cc1noc(C)c1NC(=O)N(C)C[C@@H]1Oc2c(NS(=O)(=O)c3c(C)noc3C)cccc2C(=O)N([C@H](C)CO)C[C@@H]1C	-1	0	25	102*	102*	10	13	-3
C[C@H]1CN([C@@H](C)CO)S(=O)(=O)c2ccc(C3=CCCC3)cc2O[C@@H]1CN(C)Cc1ccncc1	·	0	-23	117*	98*	?	45*	97*
COc1ccc(S(=O)(=O)N(C)C[C@H]2Oc3ccc(NC(=O)Cc4cn(C)c5ccccc45)cc3C(=O)N([C@@H](C)CO)C[C@H]2C)cc1	-6	1	6	99*	108*	29	9	61*
C[C@@H]1CN([C@H](C)CO)S(=O)(=O)c2ccc(C3=CCCCC3)cc2O[C@H]1CN(C)Cc1ccncc1	·	-1	-72	118*	94	99*	67*	104*
N#C[C@H]1[C@H](c2ccccc2-c2ccccc2F)[C@H](CO)N1C(=O)C1CCOCC1	·	3	-73	·	·	·	·	·
COc1ccccc1S(=O)(=O)N(C)C[C@H]1Oc2cc(Br)ccc2S(=O)(=O)N([C@H](C)CO)C[C@H]1C	·	-1	-19	·	·	·	·	·
CC(C)CC#Cc1ccc2c(c1)O[C@H](CN(C)Cc1cncnc1)[C@H](C)CN([C@H](C)CO)S2(=O)=O	-1	0	-4	22	·	·	·	·
O=S(=O)(c1ccccc1)N1CCCCN2[C@H](CO)[C@H](c3ccc(-c4ccccc4)cc3)[C@@H]2C1	·	1	16	104*	100*	84	-5	49*
COc1ccc2c3c([nH]c2c1)[C@H](CO)N(Cc1nccs1)CC31CCN(Cc2cncnc2)CC1	·	-1	-61	·	·	·	·	·
OC[C@H]1Nc2ccc(-c3cccc(F)c3)cc2[C@@H]2[C@H]1CCN2Cc1ccncc1	·	2	-62	97*	102*	81	21	89*
C[C@@H]1CN([C@@H](C)CO)C(=O)c2cc(NS(=O)(=O)c3ccc(Cl)cc3)ccc2O[C@@H](C)CCCCO[C@@H]1CN(C)C(=O)Nc1ccccc1	-1	0	-79	100*	98*	-2	13	24*
C[C@@H]1CN([C@H](C)CO)C(=O)Cc2cc(NC(=O)Nc3ccc4c(c3)OCO4)ccc2O[C@@H]1CN(C)S(=O)(=O)c1ccccc1	·	0	25	-36	·	·	·	·
COc1ccc(C#Cc2ccc([C@@H]3[C@H]4CN(C(=O)Nc5cccc(F)c5)CCCCN4[C@H]3CO)cc2)cc1	·	-2	-51	68	·	·	·	·
SMILES	IDH1 mut inh	GASC1 inh	Pf Dd2 inh	T cruzi growth-1	T cruzi growth-2	T cruzi growth-3	3T3 cytotox	NIH3T3 tox 2
C/C=C/c1ccc([C@@H]2[C@@H](CO)N(Cc3ccccn3)[C@H]2CNC(C)=O)cc1	·	3	9	79	·	·	·	·
CC(C)CC#Cc1ccc2c(c1)O[C@H](CN(C)C(=O)Nc1ccccc1F)[C@@H](C)CN([C@@H](C)CO)S2(=O)=O	0	1	-72	84	·	·	·	·
Cc1ccc(-c2ccc3c(c2)O[C@H](CN(C)Cc2ccccc2)[C@H](C)CN([C@H](C)CO)S3(=O)=O)cc1	-1	0	-4	121*	94	110*	29	106*
OC[C@@H]1[C@H](c2ccc(C#Cc3ccccc3)cc2)[C@H]2CN(CC3CCOCC3)CCCCN12	·	0	-54	117*	100*	88	23	105*
C[C@@H]1CCCCO[C@H](CN(C)C(=O)Nc2ccccc2)[C@H](C)CN([C@H](C)CO)C(=O)c2cc(NC(=O)CCCN(C)C)ccc2O1	2	1	-47	·	·	·	·	·
C[C@@H]1CN([C@H](C)CO)C(=O)c2cc(NC(=O)Nc3cccc4ccccc34)ccc2O[C@@H](C)CCCCO[C@H]1CN(C)C(=O)C1CCCCC1	·	-2	-66	?	104*	106*	15	24
Cc1noc(C)c1NC(=O)N[C@H]1CC[C@H](CCNC(=O)C2CCCC2)O[C@@H]1CO	0	0	-5	·	·	·	·	·
O=S(=O)(c1ccccc1)N1CCCCN2[C@H](CO)[C@@H](c3ccc(C#Cc4ccccc4)cc3)[C@@H]2C1	·	·	19	83	·	·	·	·
